Type in all cases: functional, organism-based
The subject of one test is Rhizomucor miehei. Nature of the test: Antifungal activity against Mucor miehei at 20 to 120 ug/disk. In a few lines:
(§1)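 Agar diffusion test with compound loaded at 20 to 120 µg/disk. Read-out is a zone of growth inhibition of the test organism on agar. The same format covers bacteria (S. aureus, B. subtilis, E. coli, P. aeruginosa), the fungus Mucor miehei and the yeast Candida albicans.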

The test system of another test is Trichomonas vaginalis. Put plainly: Antiprotozoal activity against Trichomonas vaginalis.
Another test concerns Escherichia coli. Nature of the test: Antibacterial activity against Escherichia coli at 20 to 120 ug/disk. In a few lines: as §1
The test system of another test is Pseudomonas aeruginosa. Put plainly: Antibacterial activity against Pseudomonas aeruginosa at 20 to 120 ug/disk. In a few lines:
as §1

A further test concerns Bacillus subtilis. Put plainly: Antibacterial activity against Bacillus subtilis at 20 to 120 ug/disk. A digest of the protocol: as §1
The test system of the next test is Staphylococcus aureus. Nature of the test: Antibacterial activity against Staphylococcus aureus at 20 to 120 ug/disk. In a few lines: as §1
Another test deals with Candida albicans. Nature of the test: Antifungal activity against Candida albicans at 20 to 120 ug/disk. A digest of the protocol: as §1

The source made the active and inactive calls. No cut-off for these calls is given here.

On to `C[C@@H]1CC(=O)C2=C(C3OC3[C@]3(O)[C@H]2C(=O)c2cccc(O)c2[C@@H]3O)[C@H]1O` (stereo not given in full), for which the result in the test with Rhizomucor miehei, in the test with Trichomonas vaginalis, with Escherichia coli, with Pseudomonas aeruginosa, in the test on Bacillus subtilis and with Staphylococcus aureus was inactive. In addition, in the test with Candida albicans, the outcome was inactive.

For `C[C@@H]1CC(=O)C2=C(C[C@@H](O)[C@]3(O)[C@H]2C(=O)c2cccc(O)c2[C@@H]3O)[C@H]1O`, the outcome in the test on Rhizomucor miehei, with Trichomonas vaginalis, with Escherichia coli, in the test on Pseudomonas aeruginosa, with Bacillus subtilis and in the test on Staphylococcus aureus was inactive. Further, in the test with Candida albicans, the outcome was inactive.

As to `CC1CC(=O)C2(O)C(O)(CCC34OC32C(=O)c2cccc(O)c2C4O)C1` (stereo not given), the result in the test on Rhizomucor miehei, with Escherichia coli, in the test with Pseudomonas aeruginosa, in the test on Bacillus subtilis, with Staphylococcus aureus and in the test with Candida albicans was inactive.

For `C[C@@H]1CC(=O)C2=C(C1)C1OC1[C@]1(O)[C@H]2C(=O)c2cccc(O)c2[C@@H]1O` (stereo not given in full), the result in the test on Rhizomucor miehei, in the test with Trichomonas vaginalis, in the test on Escherichia coli, with Pseudomonas aeruginosa, in the test on Bacillus subtilis and in the test on Staphylococcus aureus was inactive. Moreover, the result with Candida albicans was inactive.

With `C[C@@H]1CC(=O)C2=C(CC[C@]3(O)[C@H]2C(=O)c2cccc(O)c2[C@@H]3O)C1`, the outcome with Rhizomucor miehei, with Trichomonas vaginalis, in the test with Escherichia coli, with Pseudomonas aeruginosa, in the test with Bacillus subtilis and in the test with Staphylococcus aureus was inactive. Also, the result in the test on Candida albicans was inactive.

As to `C[C@@H]1CC(=O)c2c(ccc3c2C(=O)c2cccc(O)c2C3=O)C1`, the result in the test with Pseudomonas aeruginosa and in the test with Bacillus subtilis was Active.

In the case of `C[C@H]1CC(=O)c2c(ccc3c2C(=O)c2cccc(O)c2C3=O)[C@@H]1O`, the outcome in the test with Pseudomonas aeruginosa and in the test with Bacillus subtilis was Active.

Regarding `C[C@@H]1CC(=O)C2=C(C1)C[C@@H](O)[C@]1(O)[C@H]2C(=O)c2cccc(O)c2[C@@H]1O`, the result with Rhizomucor miehei, in the test on Trichomonas vaginalis, in the test with Escherichia coli, in the test on Pseudomonas aeruginosa, in the test on Bacillus subtilis and in the test on Staphylococcus aureus was inactive. Besides, the result in the test with Candida albicans was inactive.

The values above are taken from ChEMBL document CHEMBL1142407, “Angucyclinones from an Indonesian Streptomyces sp” (J Nat Prod, 2008).
